Entries after “also recorded” stand apart in the source; their conditions may differ.
Experiments:
[1] = tested on: replication fork substrate; assay: 2-AP fluorescence quenching, replication fork; format: binding; conditions: 2-AP fluorescence-based solution assay
Outline: (§1)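 Substrates were annealed from oligos (boiled 5 min, slow-cooled), gel-purified on native 12% PAGE and quantified spectrophotometrically. After ≥10 min equilibration, emission was read at 330–430 nm (excitation 315 nm). Adenine-substituted spectra were subtracted, and fold decrease at 370 nm was taken versus no peptide.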

protein-free HJ DNA [2] = assay: peptide/RecG band shift assay on HJ; format: binding; conditions: data not shown
HJ-4AP1 = assay: 2-AP fluorescence titration of additional peptides, HJ-4AP1; format: binding; conditions: for 2-AP quenching / interaction with 4AP1 in HJ: 0.2 μM substrate, pH 7.8, 100 mM NaCl, 1.6% DMSO, peptide dimer 0.05-6.4 μM
Outline: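 Test peptides (C-terminal amides, dissolved in DMSO) titrated as dimers at 0.05, 0.2, 0.8, 3.2 and 6.4 μM into 0.2 μM 2-AP-labelled HJ in 20 mM Tris-HCl pH 7.8, 100 mM NaCl, 1 mM EDTA, 1.6% DMSO at 24°C. Equilibrated ≥3 min with stirring. Excitation 315 nm, emission 365–375 nm. Adenine-substituted junction spectrum subtracted.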

Cre/HJ complex = conditions: cited from earlier work
HJ substrate [3] = assay: 2-AP fluorescence quenching, HJ substrate; format: binding; conditions: center of both HJ and replication forks
Outline: as §1

protein-free HJ DNA [4] = conditions: cited from earlier work
RecG helicase = conditions: cited from earlier work
RuvABC complex = conditions: cited from earlier work
human RAD54 protein = conditions: cited from earlier work
[5] = tested on: replication fork substrates; conditions: ref K. Kepple, Ph.D. Thesis, 2006; cited from earlier work
(WRWYCR)2 [6] = biological target: T1, (WRWYCR)2 (synthetic); assay: EMSA
T1 chain: WRWYCR

RecG = biological target: T2, RecG (Escherichia coli, UniProt P24230 1-693); assay: EMSA
T2 sequence: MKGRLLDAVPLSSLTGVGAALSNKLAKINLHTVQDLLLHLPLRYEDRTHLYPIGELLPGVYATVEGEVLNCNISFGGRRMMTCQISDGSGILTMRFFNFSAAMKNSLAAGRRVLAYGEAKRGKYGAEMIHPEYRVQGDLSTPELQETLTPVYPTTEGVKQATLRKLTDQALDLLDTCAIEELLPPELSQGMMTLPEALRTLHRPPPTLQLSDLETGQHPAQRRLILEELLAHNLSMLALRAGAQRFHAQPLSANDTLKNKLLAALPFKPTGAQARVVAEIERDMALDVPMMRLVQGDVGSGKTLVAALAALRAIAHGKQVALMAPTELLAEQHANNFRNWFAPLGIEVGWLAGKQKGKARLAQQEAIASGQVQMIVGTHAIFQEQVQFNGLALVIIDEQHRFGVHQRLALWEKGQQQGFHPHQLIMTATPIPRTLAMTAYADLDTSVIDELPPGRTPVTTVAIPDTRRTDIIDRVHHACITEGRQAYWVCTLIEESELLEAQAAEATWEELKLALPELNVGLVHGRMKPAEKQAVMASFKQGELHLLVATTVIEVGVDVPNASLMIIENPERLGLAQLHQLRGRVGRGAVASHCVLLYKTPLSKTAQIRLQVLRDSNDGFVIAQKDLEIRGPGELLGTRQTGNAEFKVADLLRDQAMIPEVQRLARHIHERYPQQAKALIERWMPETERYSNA

HJ substrate [7] = assay: dissociation from HJ; format: binding
[8] = tested on: central thymine bases of HJ; conditions: bound to HJ; cited from earlier work
flayed duplex DNA = conditions: cited from earlier work
(WRWYCR)2 [9] = biological target: T1, (WRWYCR)2; assay: 2-AP fluorescence quenching
(WRWYCR)2 [10] = biological target: T1, (WRWYCR)2; assay: 2-AP fluorescence quenching
(KWWCRW)2 = biological target: T3, (KWWCRW)2 (synthetic); assay: 2-AP fluorescence quenching
T3 chain: KWWCRW

WKHYNY = biological target: T4, WKHYNY (synthetic); assay: 2-AP fluorescence quenching
T4 chain: WKHYNY

For KWWCRW, the “binding to replication fork-like substrates” value [1] was “bind to replication fork-like substrates”.

In the case of WKHYNY, the “binding to protein-free HJ” value (protein-free HJ DNA [2]; gel shift assays) is reported as “has not been detected; also recorded: does not bind protein-free junctions”, the “2-AP quenching / interaction with 4AP1 in HJ” value (HJ-4AP1) is reported as “does not interact; also recorded: almost no quenching” and the “2-AP quenching” value (HJ-4AP1; up to 32-fold excess of peptide dimer (6.4 μM)) is reported as “little if any effect”. For the same molecule, the “quenching effect on 2-AP with Cre/HJ complex” value (Cre/HJ complex) was “concentration-dependent quenching effect on 2-AP”.

For (KWWCRW)2 (disulfide), the “quenching of 2-AP in the center of HJ and replication forks” value (HJ substrate [3]) is listed as “quench the fluorescence of 2-AP bases”, the “2-AP quenching / interaction with 4AP1 in HJ” value (HJ-4AP1) is listed as “interacts with 4AP1 in the HJ substrate” and the “binding to free HJ DNA” value (protein-free HJ DNA [4]) is listed as “bind specifically to free HJ DNA”. The “potency relative to (WRWYCR)2” value (protein-free HJ DNA [4]; data not shown) was “nearly as potent as (WRWYCR)2”, the “binding to protein-free junctions” value (protein-free HJ DNA [4]; gel shift and footprinting assays, data not shown) was “binds to protein-free junctions” and the “inhibition of unwinding of branched DNA substrates by RecG” value (RecG helicase) was “inhibit unwinding of branched DNA substrates”. The “inhibition of HJ resolution by RuvABC” value (RuvABC complex) was “inhibit”, the IC50 (RuvABC complex; read-out: IC50, RuvABC) was roughly 50 nM and the “inhibition of D-loop unwinding activity” value (human RAD54 protein) was “inhibit the D-loop unwinding activity”. For the same molecule, the “binding to replication forks by band shift” value [5] was “unable to detect binding”.

For WRWYCR, the “binding to replication fork-like substrates” value [1] was “bind to replication fork-like substrates”.

B1: HJ (oligos 1-4) (structured_DNA)
DNA 1: CGCGGTACGGCCGGAAGCCTGCTTTTTTATACAAGCTTAACTCCC
DNA 2: GGGAGTTAAGCTTGTATAAATGAGGTACTGTTAGGAATTCTCCAAGTGACTACGG
DNA 3: CCGTAGTCACTTGGAGAATTCCTAACAGTACCTCATTTATACCTGCAGCCGACGC
DNA 4: GCGTCGGCTGCAGGTATAAAAAAGCAGGCTTCCGGCCGTACCGCG
For B1, the Kd ((WRWYCR)2 [6]) was 12.5 nM and the binding result (RecG) was “binds”.

B2: RecG: monomeric RecG helicase of Escherichia coli (protein, UniProt P24230 1-693, looked up)
ATP-dependent DNA helicase …: T2 sequence
For B2, the “Kd of RecG by gel mobility shift relative to peptide” value (protein-free HJ DNA [2]; 50 ng nonspecific dsDNA) was “very similar”, the “time for half of bound RecG to dissociate” value (HJ substrate [7]; 0.02 μM RecG, 1 nM labeled HJ, 0.2 μM unlabeled HJ, 4°C) was 25 min and the “dissociation faster than peptide complex” value (HJ substrate [7]; RecG/HJ vs (WRWYCR)2/HJ) was roughly 2 X. The “increase in KMnO4 sensitivity of central thymine bases” value [8] was roughly 2 fold and the “fold lower affinity for flayed DNA than HJ” value (flayed duplex DNA) was no more than 100 fold.

B3: Fork-4AP2 (complete fork) (structured_DNA)
DNA 1: CGCGGTACGGCCGGAAGCCTGGTTTACAATGCAAGCTTGACTGGCAGCCC
DNA 2: GCGTCGAGTCGGCTGCAGAGGTATAAAACCAGGCTTCCGGCCGTACCGCG
DNA 3: GGGCTGCCAGTCAAGCTTGCATTGT
DNA 4: TATACCTCTGCAGCCGACTCGACGC
modifications: one A of strand 4 is 2-aminopurine (AP2; underline lost)
For B3, the Kd ((WRWYCR)2 [9]) was 63.5 ± 12 nM and the binding signal ((WRWYCR)2 [10]) was 2 fold quenching (max).

GCGTCGAGTCGGCTGCAGAGGTATAAAACCAGGCTTCCGGCCGTACCGCG (ssDNA, one A is 2-aminopurine (AP2; underline lost)) [Oligo (strand 4 AP2)] showed a Kd ((WRWYCR)2 [9]) of 731 ± 134 nM.

B4: Lag-4AP2 (lagging strand fork) (structured_DNA)
DNA 1: B3 DNA 1
DNA 2: B3 DNA 2
DNA 3: TATACCTCTGCAGCCGACTCGACGC
modifications: one A of strand 4 is 2-aminopurine (AP2; underline lost)
In the case of B4, the Kd ((WRWYCR)2 [9]) is reported as 79.2 ± 17.3 nM.

B5: Flayed-4AP2 (structured_DNA)
DNA 1: B3 DNA 1
DNA 2: B3 DNA 2
modifications: one A of strand 4 is 2-aminopurine (AP2; underline lost)
In the case of B5, the Kd ((WRWYCR)2 [9]) is reported as 628 ± 107 nM.

B6: Lead-4AP2 (leading strand fork) (structured_DNA)
DNA 1: B3 DNA 1
DNA 2: B3 DNA 2
DNA 3: GGGCTGCCAGTCAAGCTTGCATTGT
modifications: one A of strand 4 is 2-aminopurine (AP2; underline lost)
In the case of B6, the Kd ((WRWYCR)2 [9]) is reported as 132 ± 32.8 nM.

B7: HJ-4AP2 (structured_DNA)
DNA 1: B3 DNA 1
DNA 2: GGGCTGCCAGTCAAGCTTGCATTGTTGGAGGTACTGTTAGGAATTCTCCAAGTGACTCGG
DNA 3: CCGAGTCACTTGGAGAATTCCTAACAGTACCTCCATATACCTCTGCAGCCGACTCGACGC
DNA 4: B3 DNA 2
modifications: one A near junction center of strand 4 is 2-aminopurine (AP2; underline lost)
In the case of B7, the Kd ((WRWYCR)2 [9]) is reported as 14.3 ± 3.2 nM.

B8: HJ-4AP1 (structured_DNA)
DNA 1: B3 DNA 1
DNA 2: B7 DNA 2
DNA 3: B7 DNA 3
DNA 4: B3 DNA 2
modifications: one A of strand 4 is 2-aminopurine (AP1; underline lost)
B8: binds ((KWWCRW)2); no binding (WKHYNY).

Source: article PMC2532710 (Nucleic Acids Research, 2008)
